# According to ChEMBL document CHEMBL1671781, “Discovery and biological characterization of (2R,4S)-1'-acetyl-N-{(1R)-1-[3,5-bis(trifluoromethyl)phenyl]ethyl}-2-(4-fluoro-2-methylphenyl)-N-methyl-4,4'-bipiperidine-1-carboxamide as a new potent and selective neurokinin 1 (NK1) receptor antagonist clinical candidate” (J Med Chem, 2011):
# The source made the active and inactive calls. No cut-off for these calls is given here.
# Tests used:
# [1] = system: Meriones unguiculatus; test: Inhibition of GR73632-induced foot tapping in orally dosed Mongolian gerbil after 1 hr; type: functional; conditions: po, read-out: ID50 (the source's name)
# In short: (§1)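 GR73632 (3 pmol/5 μL) injected icv into the lateral ventricle of Mongolian gerbils; after 1 min recovery, hind foot tapping timed for 3 min (max 180 s). Oral compound or vehicle (10 mL/kg) given 1, 4, 8 or 24 h beforehand, at least seven animals per group.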
# [2] = target: Substance-P receptor (Homo sapiens, UniProt P25103); test: Displacement of [3H]SP from human NK1 receptor expressed in CHO cells by liquid scintillation counting; type: cell-based
# Chain of Substance-P receptor (P25103 whole entry): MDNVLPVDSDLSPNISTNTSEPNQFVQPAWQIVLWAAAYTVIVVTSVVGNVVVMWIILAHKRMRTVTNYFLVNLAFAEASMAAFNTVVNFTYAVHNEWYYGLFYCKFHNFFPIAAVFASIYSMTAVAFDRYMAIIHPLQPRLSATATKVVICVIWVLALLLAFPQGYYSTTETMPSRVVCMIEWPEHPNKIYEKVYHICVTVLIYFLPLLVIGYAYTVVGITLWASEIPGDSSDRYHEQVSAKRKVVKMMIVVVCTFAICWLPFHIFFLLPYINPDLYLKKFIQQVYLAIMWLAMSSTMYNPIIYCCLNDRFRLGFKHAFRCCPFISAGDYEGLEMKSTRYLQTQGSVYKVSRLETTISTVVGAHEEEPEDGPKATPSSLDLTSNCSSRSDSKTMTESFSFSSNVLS
# [3] = system: Meriones unguiculatus; test: Inhibition of GR73632-induced foot tapping in orally dosed Mongolian gerbil after 4 hrs; type: functional; conditions: po, read-out: ID50 (the source's name); in short: as §1
# [4] = system: Meriones unguiculatus; test: Toxicity in Mongolian gerbil assessed as locomotor activity at 1 mg/kg, po; type: functional, organism-based; set-up: dose 1 mg/kg
# In short: (§2)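 Gerbil social interaction arena, po dosing 1 h pretest (0.1, 0.3, 1.0 mg/kg; 10 mL/kg; 10 per group). Abnormal behaviours noted during the 5 min session; sedation checked as locomotor activity scored by line crossing. Compared with vehicle by one-way ANOVA plus Dunnett's test or paired t test.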
# [5] = Bioavailability in dog at 0.5 mg/kg, iv; type: ADME, organism-based, Canis lupus familiaris; conditions: in vivo
# In short: (§3)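 Dog (n = 6), cynomolgus monkey (n = 3) and marmoset (n = 3) received an iv bolus at 0.5 mg/kg and po gavage at 1 mg/kg. Serial blood samples taken, spun to plasma, and assayed after protein precipitation by HPLC-MS/MS; parameters derived from plasma concentrations.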
# [6] = Binding affinity to sodium channel site 2
# [7] = Plasma clearance in mouse at 2 mg/kg, po; type: ADME, organism-based; set-up: dose 2 mg/kg, route oral
# [8] = target: Sigma non-opioid intracellular receptor 1 (Homo sapiens, UniProt Q99720); test: Binding affinity to sigma 1 receptor
# Chain of Sigma non-opioid intracellular receptor 1 (Q99720 whole entry): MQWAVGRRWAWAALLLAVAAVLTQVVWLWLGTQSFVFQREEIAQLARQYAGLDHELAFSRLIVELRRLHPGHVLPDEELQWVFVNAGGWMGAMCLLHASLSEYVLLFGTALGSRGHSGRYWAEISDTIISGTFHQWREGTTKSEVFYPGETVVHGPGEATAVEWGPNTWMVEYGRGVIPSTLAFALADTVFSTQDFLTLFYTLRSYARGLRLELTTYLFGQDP
# [9] = Volume of distribution at steady state in marmoset at 1 mg/kg, iv; type: ADME, organism-based, Callithrix jacchus; set-up: dose 1 mg/kg, route intravenous; conditions: in vivo, read-out: Vdss
# [10] = Binding affinity to calcium channel L type dihydropyridine binding site
# [11] = system: Meriones unguiculatus; test: Antidepressant activity against po dosed Mongolian gerbil assessed as increase in social interaction time at 1 mg/kg, po (Rbv = 19+/-1.2seconds); type: functional
# In short: (§4)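 Pairs of unfamiliar male Mongolian gerbils (50-70 g), matched for treatment, placed in arena centre; active social interaction (sniffing, following, partner grooming, wrestling) scored for 5 min. Dosing 1 h before test, po at 0.1, 0.3 and 1.0 mg/kg (10 mL/kg), randomized, 10 animals per group. One-way ANOVA with Dunnett's test or paired t test versus vehicle.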
# [12] = Half life […] cynomolgus monkey at 1 mg/kg, iv; type: ADME, organism-based, Macaca fascicularis; set-up: dose 1 mg/kg, route intravenous; conditions: in vivo
# [13] = system: Meriones unguiculatus; test: Inhibition of GR73632-induced foot tapping in sc dosed Mongolian gerbil after 1 hr; type: functional; conditions: read-out: ID50 (the source's name)
# In short: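 Gerbil foot tapping model: icv GR73632 3 pmol/5 μL into the lateral ventricle, tapping recorded for 3 min after 1 min recovery. Compound given sc 1 h before agonist, seven animals per group.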
# [14] = Binding affinity to calcium channel L type benzodiazepine binding site
# [15] = Plasma clearance in marmoset at 1 mg/kg, iv; type: ADME, organism-based, Callithrix jacchus; set-up: dose 1 mg/kg, route intravenous
# [16] = system: Meriones unguiculatus; test: Antidepressant activity against po dosed Mongolian gerbil assessed as increase in social interaction time; type: functional, organism-based; in short: as §4
# [17] = Plasma clearance in cynomolgus monkey at 1 mg/kg, iv; type: ADME, organism-based, Macaca fascicularis; set-up: dose 1 mg/kg, route intravenous
# [18] = Bioavailability in marmoset at 1 mg/kg, iv; type: ADME, organism-based, Callithrix jacchus; conditions: in vivo
# [19] = Oral bioavailability in mouse at 2 mg/kg; type: ADME, organism-based; conditions: in vivo
# In short: (§5)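 Mice given 1 mg/kg iv and 2 mg/kg po using a composite design, three animals per time point (n = 21 per arm). Blood collected at nominal times, plasma prepared by centrifugation and analysed by protein precipitation plus HPLC-MS/MS; parameters derived from plasma concentrations.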
# [20] = system: Meriones unguiculatus; test: Inhibition of GR73632-induced foot tapping in orally dosed Mongolian gerbil after 24 hrs; type: functional; conditions: po, read-out: ID50 (the source's name); in short: as §1
# [21] = Half life in dog at 0.5 mg/kg, iv; type: ADME, organism-based, Canis lupus familiaris; set-up: dose 0.5 mg/kg, route intravenous; conditions: in vivo; in short: as §3
# [22] = Volume of distribution at steady state in cynomolgus monkey at 1 mg/kg, iv; type: ADME, organism-based, Macaca fascicularis; set-up: dose 1 mg/kg, route intravenous; conditions: in vivo, read-out: Vdss
# [23] = system: Meriones unguiculatus; test: Toxicity in Mongolian gerbil assessed as abnormal behavior at 0.3 to 1 mg/kg, po; type: organism-based; set-up: dose 0.3-1 mg/kg, route oral; conditions: in vivo; in short: as §2
# [24] = Half life in mouse at 2 mg/kg, po; type: ADME, organism-based; set-up: dose 2 mg/kg, route oral; conditions: in vivo; in short: as §5
# [25] = system: Rattus norvegicus; test: Volume of distribution at steady state in rat at 1 mg/kg, iv and po; type: ADME, organism-based; set-up: dose 1 mg/kg, route oral; conditions: in vivo
# In short: (§6)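 Rats (n = 6) were dosed at 1 mg/kg iv bolus and po by gavage. Serial blood sampling; plasma obtained by centrifugation, then protein precipitation and HPLC-MS/MS quantitation. PK parameters calculated from plasma concentrations.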
# [26] = Bioavailability in cynomolgus monkey at 1 mg/kg, iv; type: ADME, organism-based, Macaca fascicularis; conditions: in vivo
# [27] = system: Meriones unguiculatus; test: Inhibition of GR73632-induced foot tapping in orally dosed Mongolian gerbil after 8 hrs; type: functional; conditions: po, read-out: ID50 (the source's name); in short: as §1
# [28] = Oral bioavailability in rat at 1 mg/kg; type: ADME, organism-based; conditions: in vivo; in short: as §6
# [29] = system: Meriones unguiculatus; test: Antidepressant activity against Mongolian gerbil assessed as increase in social interaction time at 0.3 to 1 mg/kg, po; type: functional, organism-based; in short: as §4
# [30] = Half life in rat at 1 mg/kg, iv and po; type: ADME, organism-based; set-up: dose 1 mg/kg, route oral; conditions: in vivo; in short: as §6
# [31] = Volume of distribution at steady state in dog at 0.5 mg/kg, iv; type: ADME, organism-based, Canis lupus familiaris; set-up: dose 0.5 mg/kg, route intravenous; conditions: in vivo, read-out: Vdss; in short: as §3
# [32] = system: Mus musculus; test: Volume of distribution at steady state in mouse at 2 mg/kg, po; type: ADME, organism-based; set-up: dose 2 mg/kg, route oral; conditions: in vivo
# [33] = Half life in marmoset at 1 mg/kg, iv; type: ADME, organism-based, Callithrix jacchus; set-up: dose 1 mg/kg, route intravenous; conditions: in vivo
# [34] = Plasma clearance in dog at 0.5 mg/kg, iv; type: ADME, organism-based, Canis lupus familiaris; set-up: dose 0.5 mg/kg, route intravenous; in short: as §3
structure (smiles),measurement,setting,value
Cc1cc(F)ccc1[C@H]1C[C@@H](N(C)C)CCN1C(=O)N(C)Cc1cc(C(F)(F)F)cc(C(F)(F)F)c1,ED50,[1],0.26 mg/kg
same,Ki,[2],0.0794 nM
Cc1cc(F)ccc1[C@H]1C[C@@H](N(C)C)CCN1C(=O)N(C)[C@H](C)c1cc(C(F)(F)F)cc(C(F)(F)F)c1,ED50,[1],0.9 mg/kg
same,Ki,[2],0.24 nM
Cc1cc(F)ccc1[C@H]1C[C@H](N(C)C)CCN1C(=O)N(C)[C@H](C)c1cc(C(F)(F)F)cc(C(F)(F)F)c1,Ki,[2],0.933 nM
Cc1cc(F)ccc1[C@H]1C[C@@H](N2CCC2)CCN1C(=O)N(C)Cc1cc(C(F)(F)F)cc(C(F)(F)F)c1,ED50,[3],0.13 mg/kg
same,Ki,[2],0.0813 nM
Cc1cc(F)ccc1[C@H]1C[C@@H](N2CCC2)CCN1C(=O)N(C)[C@H](C)c1cc(C(F)(F)F)cc(C(F)(F)F)c1,Ki,[2],0.178 nM
Cc1cc(F)ccc1[C@H]1C[C@H](N2CCC2)CCN1C(=O)N(C)[C@H](C)c1cc(C(F)(F)F)cc(C(F)(F)F)c1,Ki,[2],0.646 nM
Cc1cc(F)ccc1[C@H]1C[C@@H](N2CCCC2)CCN1C(=O)N(C)Cc1cc(C(F)(F)F)cc(C(F)(F)F)c1,ED50,[1],0.3 mg/kg
same,Ki,[2],0.275 nM
Cc1cc(F)ccc1[C@H]1C[C@@H](N2CCCC2)CCN1C(=O)N(C)[C@H](C)c1cc(C(F)(F)F)cc(C(F)(F)F)c1,ED50,[1],0.92 mg/kg
same,Ki,[2],0.141 nM
Cc1cc(F)ccc1[C@H]1C[C@H](N2CCCC2)CCN1C(=O)N(C)[C@H](C)c1cc(C(F)(F)F)cc(C(F)(F)F)c1,ED50,[3],> 1 mg/kg
same,Ki,[2],0.2 nM
CC(=O)N1CCN([C@H]2CCN(C(=O)N(C)Cc3cc(C(F)(F)F)cc(C(F)(F)F)c3)[C@@H](c3ccc(F)cc3C)C2)CC1,ED50,[1],0.09 mg/kg
same,Ki,[2],0.117 nM
CC(=O)N1CCN([C@@H]2CCN(C(=O)N(C)[C@H](C)c3cc(C(F)(F)F)cc(C(F)(F)F)c3)[C@@H](c3ccc(F)cc3C)C2)CC1,ED50,[1],> 0.3 mg/kg
CN[C@H]1CCN(C(=O)N(C)Cc2cc(C(F)(F)F)cc(C(F)(F)F)c2)[C@@H](c2ccc(F)cc2C)C1,Ki,[2],0.2 nM
Cc1cc(F)ccc1[C@H]1C[C@@H](NC2CC2)CCN1C(=O)N(C)[C@H](C)c1cc(C(F)(F)F)cc(C(F)(F)F)c1,ED50,[3],0.39 mg/kg
same,Ki,[2],0.324 nM
Cc1cc(F)ccc1[C@H]1C[C@@H](NC2CCC2)CCN1C(=O)N(C)[C@H](C)c1cc(C(F)(F)F)cc(C(F)(F)F)c1,Ki,[2],0.17 nM
COCCN[C@H]1CCN(C(=O)N(C)[C@H](C)c2cc(C(F)(F)F)cc(C(F)(F)F)c2)[C@@H](c2ccc(F)cc2C)C1,Ki,[2],0.209 nM
CC(=O)N1CCN([C@H]2CCN(C(=O)N(C)[C@H](C)c3cc(C(F)(F)F)cc(C(F)(F)F)c3)[C@@H](c3ccc(F)cc3C)C2)CC1 [CASOPITANT],Activity,[4],Not toxic
same,bioavailability,[5],34%
same,Ki,[6],4220 nM
same,CL/F,[7],120 mL/min/kg
same,Ki,[8],2980 nM
same,Vd,[9],3.1 L/kg
same,Ki,[10],6580 nM
same,Time,[11],36.6 s
same,half-life,[12],2.1 h
same,ED50,[13],0.05 mg/kg
same,Ki,[14],8780 nM
same,clearance,[15],29 mL/min/kg
same,Activity,[16],Dose-dependent effect
same,ED50,[1],0.08 mg/kg
same,clearance,[17],26 mL/min/kg
same,bioavailability,[18],14%
same,bioavailability,[19],21%
same,ED50,[20],1.1 mg/kg
same,half-life,[21],4.5 h
same,Vd,[22],3 L/kg
same,Activity,[23],Non-toxic
same,half-life,[24],1.1 h
same,Vdss,[25],3.2 L/kg
same,bioavailability,[26],8%
same,ED50,[27],0.19 mg/kg
same,bioavailability,[28],8%
same,Activity,[29],Active
same,half-life,[30],1.8 h
same,Vd,[31],1.9 L/kg
same,Vdss,[32],4 L/kg
same,half-life,[33],1.7 h
same,clearance,[34],10 mL/min/kg
Cc1cc(F)ccc1[C@H]1CNCCN1C(=O)N(C)[C@H](C)c1cc(C(F)(F)F)cc(C(F)(F)F)c1 [VESTIPITANT],ED50,[1],0.014 mg/kg
